Experimental findings from ChEMBL document CHEMBL1154778, “Synthesis and biological evaluation of C-5 methyl substituted 4-arylthio and 4-aryloxy-3-Iodopyridin-2(1H)-one type anti-HIV agents” (J Med Chem, 2009) are described below.

Some results are limits rather than exact numbers.

The test system of assay [1] is Human immunodeficiency virus 1. The assay can be described thus: Antiviral activity against HIV1 HXB2 harboring K103N mutant reverse transcriptase infected in human MT4 cells after 5 days by MTT assay. Format: functional, organism-based. The note with it: Human immunodeficiency virus 1, HXB2, MT4, 120 h. An outline of the steps:
(§1)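 Mutant viruses were made by recombining the mutant PR-RT sequence into a PR-RT-deleted HIV-1 HXB2 proviral clone. MT4 cells were grown in RPMI 1640 with 10% FCS and antibiotics. Virus at 200 CCID50/well and 30000 cells/well were incubated with varied compound concentrations for 5 days at 37 °C, 5% CO2. MTT viability gave IC50, the concentration giving 50% infection versus the drug-free control.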
In general terms: Formazan colour is commonly taken as a measure of viable cells.

Assay [2] is described as follows: Selectivity index, ratio of CC50 for human MT4 cells to IC50 for HIV-1 LAI harboring wild type reverse transcriptase infected in human MT4 cells. The class given is functional. An outline of the steps: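 Cytotoxicity was measured in mock-infected MT4 cultures (30000 cells/well) given the same compound concentration range, run in parallel with the infected cultures for 5 days at 37 °C, 5% CO2, with MTT viability. CC50 was the concentration reducing viability by 50% versus the drug-free control. SI was CC50 divided by IC50 against HIV-1 LAI.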

Assay [3] deals with Human immunodeficiency virus 1. The assay can be described thus: Antiviral activity against HIV-1 LAI harboring wild type reverse transcriptase infected in human MT4 cells after 5 days by MTT assay. Format: functional, organism-based. The following applies: Human immunodeficiency virus 1, LAI, MT4, 120 h. An outline of the steps:
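MT4 cells were kept in RPMI 1640 with 10% fetal calf serum and antibiotics at 37 °C, 5% CO2. A range of compound concentrations was incubated with HIV-1 LAI at 200 CCID50/well and 30000 MT4 cells/well for 5 days at 37 °C. Cell viability was read by MTT, and IC50 was the concentration giving 50% infection versus the drug-free control.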

Assay [4] relates to Human immunodeficiency virus 1. The assay can be described thus: Antiviral activity against HIV1 HXB2 harboring Y188L mutant reverse transcriptase infected in human MT4 cells after 5 days by MTT assay. The following applies: Human immunodeficiency virus 1, HXB2, MT4, 120 h. Format: functional, organism-based. An outline of the steps:
as §1

In assay [5] the test system is Human immunodeficiency virus 1. The assay can be described thus: Antiviral activity against HIV1 HXB2 harboring Y181C mutant reverse transcriptase infected in human MT4 cells after 5 days by MTT assay. Format: functional, organism-based. The following applies: Human immunodeficiency virus 1, HXB2, MT4, 120 h. An outline of the steps:
as §1

As usually defined, the IC50 is the concentration that inhibits the measured activity by half. A low value points to inhibition by little substance. As for `Cc1cc(C)cc(Oc2c(CSCc3nccs3)c(C)[nH]c(=O)c2I)c1`, the IC50 in assay [1] was found to be 25.1 nM; in assay [3] it was 7.94 nM; in assay [4], 2000 nM; in assay [5], 39.8 nM. In addition, in assay [2], the “Ratio CC50/IC50” value is on record as above 12589.
The matching figures for `Cc1cc(C)cc(Sc2c(CSCc3cccs3)c(C)[nH]c(=O)c2I)c1`: 10 nM, 10 nM, 794 nM, 39.8 nM and above 10000.
In the case of `Cc1cc(C)cc(Oc2c(CSC3CCCC3)c(C)[nH]c(=O)c2I)c1`, the IC50 in assay [1] was 31.6 nM; in assay [3], 10 nM; in assay [4], 630 nM; in assay [5], 100 nM. Also, the “Ratio CC50/IC50” value in assay [2] is above 10000.
In the case of `Cc1cc(C)cc(Sc2c(CSC(C)C)c(C)[nH]c(=O)c2I)c1`, the IC50 in assay [1] turned out to be 31.6 nM; in assay [3], 7.94 nM; in assay [4] it was 3160 nM; in assay [5], 630 nM. The “Ratio CC50/IC50” value in assay [2] is recorded as above 12589.
The matching figures for `Cc1cc(C)cc(Sc2c(Cn3cnc(C)n3)c(C)[nH]c(=O)c2I)c1`: 1.99 nM, 0.79 nM, 100 nM, 15.8 nM and above 125893.
Consider `Cc1cc(C)cc(Oc2c(CN3CCSCC3)c(C)[nH]c(=O)c2I)c1`, for which the IC50 in assay [1] worked out at 7.94 nM; in assay [3], 6.3 nM; in assay [4] it was 125 nM; in assay [5] it was 39.8 nM. In addition, the “Ratio CC50/IC50” value in assay [2] is given as above 15849.
In the same order, the values of `Cc1cc(C)cc(Oc2c(Cn3cccn3)c(C)[nH]c(=O)c2I)c1` are 6.3 nM, 5.01 nM, 316 nM, 31.6 nM and above 19952.
With `CCOC(=O)CC1CN(Cc2c(C)[nH]c(=O)c(I)c2Oc2cc(C)cc(C)c2)CCO1` (stereo not given), the IC50 worked out at 1.99 nM in assay [1], 6.3 nM in assay [3], 50.1 nM in assay [4] and 25.1 nM in assay [5]. Further, the “Ratio CC50/IC50” value in assay [2] is above 15849.
With `Cc1cc(C)cc(Sc2c(Cn3nc(-c4ccco4)nc3C)c(C)[nH]c(=O)c2I)c1`, the IC50 in assay [1] was found to be 12.5 nM; in assay [3] it was 1.99 nM; in assay [4], 31.6 nM; in assay [5], 31.6 nM. The “Ratio CC50/IC50” value in assay [2] is listed as above 50119.
With `Cc1cc(C)cc(Oc2c(CN(C)Cc3ccco3)c(C)[nH]c(=O)c2I)c1`, the IC50 in assay [1] was found to be 31.6 nM; in assay [3], 5.01 nM; in assay [4], 251 nM; in assay [5] it was 39.8 nM. Moreover, the “Ratio CC50/IC50” value in assay [2] is reported as 12589.
The matching figures for `Cc1cc(C)cc(Sc2c(Cn3cnc(-c4ccccc4)n3)c(C)[nH]c(=O)c2I)c1`: 7.94 nM, 6.3 nM, 39.8 nM, 10 nM and above 15849.
In the same order, the values of `Cc1cc(C)cc(Sc2c(CSCCc3cnccn3)c(C)[nH]c(=O)c2I)c1` are 5.01 nM, 1.99 nM, 199 nM, 31.6 nM and above 39811.
In the same order, the values of `CCOC(=O)CC1CN(Cc2c(C)[nH]c(=O)c(I)c2Sc2cc(C)cc(C)c2)CCO1` (stereo not given) are 0.62 nM, 2.51 nM, 50 nM, 25.1 nM and 25119.
As to `Cc1cc(C)cc(Sc2c(CN3CCC(O)CC3)c(C)[nH]c(=O)c2I)c1`, the IC50 in assay [1] is 12.5 nM; in assay [3], 5.01 nM; in assay [4] it was 3980 nM; in assay [5], 316 nM. In addition, the “Ratio CC50/IC50” value in assay [2] is on record as above 19953.
In the same order, the values of `Cc1cc(C)cc(Oc2c(COCc3ccccc3)c(C)[nH]c(=O)c2I)c1` are 31.6 nM, 7.94 nM, 125 nM, 31.6 nM and above 12589.
As for `Cc1cc(C)cc(Oc2c(COCc3ccc(F)cc3)c(C)[nH]c(=O)c2I)c1`, the IC50 amounted to 7.94 nM in assay [1], 7.94 nM in assay [3], 79.4 nM in assay [4] and 25.1 nM in assay [5]. For the same molecule, in assay [2], the “Ratio CC50/IC50” value is given as above 12589.
Consider `CC(=O)c1c(C)cn(Cc2c(C)[nH]c(=O)c(I)c2Sc2cc(C)cc(C)c2)c1C`, for which the IC50 in assay [1] was 50.1 nM; in assay [3], 10 nM; in assay [4] it was 199 nM; in assay [5], 63 nM. The “Ratio CC50/IC50” value in assay [2] is 5012.
As to `Cc1cc(C)cc(Sc2c(Cn3ccnn3)c(C)[nH]c(=O)c2I)c1`, the IC50 in assay [1] came to 1 nM; in assay [3], 1.99 nM; in assay [4], 50.1 nM; in assay [5] it was 10 nM. Also, the “Ratio CC50/IC50” value in assay [2] was above 50119.
The matching figures for `Cc1cc(C)cc(Sc2c(CSCc3ccco3)c(C)[nH]c(=O)c2I)c1`: 5.01 nM, 6.3 nM, 1000 nM, 39.8 nM and above 12589.
Take `Cc1cc(C)cc(Sc2c(Cc3ccc[nH]3)c(C)[nH]c(=O)c2I)c1`: the IC50 in assay [1] was found to be 0.5 nM; in assay [3], 3.98 nM; in assay [4] it was 50.1 nM; in assay [5], 10 nM. Also, the “Ratio CC50/IC50” value in assay [2] is above 25119.
For the molecule `Cc1cc(C)cc(Sc2c(CN3CCC(C(N)=O)CC3)c(C)[nH]c(=O)c2I)c1`, the IC50 stood at 10 nM in assay [1], 5.01 nM in assay [3], 1260 nM in assay [4] and 158 nM in assay [5]. Moreover, in assay [2], the “Ratio CC50/IC50” value is above 19953.
For the molecule `Cc1cc(C)cc(Sc2c(CN3CCOCC3)c(C)[nH]c(=O)c2I)c1`, the IC50 in assay [1] was 1.25 nM; in assay [3], 1.25 nM; in assay [4], 158 nM; in assay [5], 31.6 nM. Besides, the “Ratio CC50/IC50” value in assay [2] stood at 7943.
Consider `CCSCc1c(C)[nH]c(=O)c(I)c1Sc1cc(C)cc(C)c1`, for which the IC50 amounted to 5.01 nM in assay [1], 3.16 nM in assay [3], 630 nM in assay [4] and 31.6 nM in assay [5]. For the same molecule, in assay [2], the “Ratio CC50/IC50” value is recorded as above 15849.
In the case of `COC1CCCN(Cc2c(C)[nH]c(=O)c(I)c2Sc2cc(C)cc(C)c2)C1` (stereo not given), the IC50 in assay [1] turned out to be 3.16 nM; in assay [3], 5.01 nM; in assay [4] it was 125 nM; in assay [5] it was 25.1 nM. Also, the “Ratio CC50/IC50” value in assay [2] is reported as above 19953.
With `Cc1cc(C)cc(Oc2c(COCc3cccs3)c(C)[nH]c(=O)c2I)c1`, the IC50 in assay [1] was 6.3 nM; in assay [3] it was 6.3 nM; in assay [4] it was 50.1 nM; in assay [5] it was 31.6 nM. The “Ratio CC50/IC50” value in assay [2] is recorded as above 15849.
With `Cc1cc(C)cc(Oc2c(CNC(=O)c3cc4ccccc4o3)c(C)[nH]c(=O)c2I)c1`, the IC50 was 199 nM in assay [1], 6.3 nM in assay [3], 158 nM in assay [4] and 31.6 nM in assay [5]. Further, the “Ratio CC50/IC50” value in assay [2] is above 15849.
The matching figures for `Cc1cc(C)cc(Oc2c(Cn3cc(Br)cn3)c(C)[nH]c(=O)c2I)c1`: 7.94 nM, 7.94 nM, 100 nM, 31.6 nM and above 12589.
The matching figures for `Cc1cc(C)cc(Sc2c(Cn3nc(C)nc3C)c(C)[nH]c(=O)c2I)c1`: 31.6 nM, 3.16 nM, 158 nM, 39.8 nM and above 31623.
In the same order, the values of `Cc1cc(C)cc(Oc2c(COCC3CCCO3)c(C)[nH]c(=O)c2I)c1` (stereo not given) are 31.6 nM, 7.94 nM, 501 nM, 39.8 nM and above 12589.
For the molecule `Cc1cc(C)cc(Oc2c(COCc3ccsc3)c(C)[nH]c(=O)c2I)c1`, the IC50 came to 25.1 nM in assay [1], 5 nM in assay [3], 100 nM in assay [4] and 25.1 nM in assay [5]. Moreover, in assay [2], the “Ratio CC50/IC50” value is reported as above 19953.
As to `Cc1cc(C)cc(Sc2c(Cn3cccc3)c(C)[nH]c(=O)c2I)c1`, the IC50 in assay [1] came out at 1 nM; in assay [3] it was 2.51 nM; in assay [4], 158 nM; in assay [5] it was 31.6 nM. Moreover, in assay [2], the “Ratio CC50/IC50” value is 19953.
The matching figures for `CCS(=O)(=O)Cc1c(C)[nH]c(=O)c(I)c1Oc1cc(C)cc(C)c1`: 39.8 nM, 7.94 nM, 794 nM, 158 nM and above 12589.
As to `Cc1cc(C)cc(Oc2c(Cn3cncc3C)c(C)[nH]c(=O)c2I)c1`, the IC50 was found to be 10 nM in assay [1], 5.01 nM in assay [3], 125 nM in assay [4] and 31.6 nM in assay [5]. Further, the “Ratio CC50/IC50” value in assay [2] is reported as above 19952.
